This is a sample that favours compounds with a hit; in the whole collection about 5.3% have one here.
Rev-RRE block = HIV Rev-RRE protein-RNA interaction inhibition; AID 704; P05866; Rev peptide-RRE RNA binding, FRET; inhibition, % at 8 µM; 97,000 compounds, 0.79% hits;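 active = inhibition above the screen-wide mean plus 3 SD, cut at about 35% in these data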;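 also: 0% = median DMSO wells and 100% = median Neomycin B control wells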
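Assay system: Rev peptide and RRE RNA, both fluorescently labelled; times: 5 min preincubation and 15 min binding, 25 °C; detection: FRET, ex 480 nm, em 540 and 671 nm; read-out basis: % inhibition from 671/540 nm acceptor-to-donor ratio, scaled between controls; benchmarks: DMSO low control, neomycin B high control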
FAK blocker = blocks human focal adhesion kinase activity; 97,000 compounds, 0.84% hits; inhibition, %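 (tested at 7 µM)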; biochemical FAK kinase activity assay; Q05397; in the data active = inhibition above about 19%;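 also: 0% = DMSO and 100% = reference compound high control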
Target sequence (Q05397 whole entry, looked up): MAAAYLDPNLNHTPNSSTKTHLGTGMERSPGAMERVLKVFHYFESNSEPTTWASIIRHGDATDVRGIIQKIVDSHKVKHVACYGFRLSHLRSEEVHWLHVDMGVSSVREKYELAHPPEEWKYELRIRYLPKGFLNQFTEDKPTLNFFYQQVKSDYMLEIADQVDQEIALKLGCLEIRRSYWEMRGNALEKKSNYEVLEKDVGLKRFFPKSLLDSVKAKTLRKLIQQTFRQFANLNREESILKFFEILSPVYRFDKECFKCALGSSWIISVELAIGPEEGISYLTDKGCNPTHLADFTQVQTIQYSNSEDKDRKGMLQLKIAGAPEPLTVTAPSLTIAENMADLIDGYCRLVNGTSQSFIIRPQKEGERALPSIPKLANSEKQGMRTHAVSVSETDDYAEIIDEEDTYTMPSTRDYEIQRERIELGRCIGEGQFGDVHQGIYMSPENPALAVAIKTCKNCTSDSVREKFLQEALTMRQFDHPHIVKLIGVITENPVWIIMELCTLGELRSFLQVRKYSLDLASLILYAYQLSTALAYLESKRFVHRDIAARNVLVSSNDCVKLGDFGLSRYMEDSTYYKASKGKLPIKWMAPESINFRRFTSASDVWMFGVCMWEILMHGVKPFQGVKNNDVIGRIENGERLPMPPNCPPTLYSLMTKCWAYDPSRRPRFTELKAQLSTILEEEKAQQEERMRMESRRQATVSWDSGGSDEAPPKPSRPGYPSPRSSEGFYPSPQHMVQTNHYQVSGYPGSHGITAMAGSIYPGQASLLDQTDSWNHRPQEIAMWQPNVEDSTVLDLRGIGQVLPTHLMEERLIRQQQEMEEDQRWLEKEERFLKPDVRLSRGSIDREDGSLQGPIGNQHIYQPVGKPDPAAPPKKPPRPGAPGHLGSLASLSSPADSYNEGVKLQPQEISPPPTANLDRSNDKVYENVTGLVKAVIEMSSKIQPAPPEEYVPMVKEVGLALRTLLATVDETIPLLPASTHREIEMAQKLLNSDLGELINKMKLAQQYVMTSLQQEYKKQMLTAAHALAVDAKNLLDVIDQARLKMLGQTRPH
Cav32 inh = blocks human Cav3.2 T-type calcium channel. O95180. Cav3.2-expressing cells, Fluo-4 calcium fluorescence FDSS; stronger effect = lower value. B-score at 10 µM. 100,000 compounds, 4% hits;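 active = single-dose well whose peak fluorescence ratio is a statistical outlier from its plate by either plate-standardised score or position-corrected B-score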
PLK1 inh = PLK1 (human) kinase inhibition. P53350. recombinant PLK1 kinase, TR-FRET peptide phosphorylation. inhibition, % at 10 µM. 97,000 compounds, 0.53% hits;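 active = inhibition of 50% or more in the single-concentration screen; inactive = inhibition below 50%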;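 also: 0% = DMSO max control and 100% = H-89 dihydrochloride min control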
PLK1 PBD inh = blocks phosphopeptide binding to human Plk1 polo box domain; Plk1 PBD phosphopeptide binding, fluorescence polarization; inhibition, %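 (tested at about 20 µM)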; 97,000 compounds, 0.13% hits; AID 693; in the data active = inhibition above about 34%, passing the limit was not always enough
EphB4 antag = antagonists of human EphB4-ephrin-B2 interaction. P54760. EphB4 LBD / TNYL-RAW-Alexa532 peptide, fluorescence polarization. inhibition, % at 7 µM. 97,000 compounds, 0.15% hits. AID 720;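 active = inhibition above the screen-wide mean inhibition plus 3 SD, cut at about 15% in these data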;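 also: 0% = DMSO wells and 100% = excess unlabeled TNYL-RAW peptide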
Numbers without * were called inactive; . = no result shown; [ ] = another dose, or the depositor's remark.

SMILES	Rev-RRE block	FAK blocker	Cav32 inh	PLK1 inh	PLK1 PBD inh	EphB4 antag
Cc1c(C(=O)OC(C)CCN(C)C)oc2ccccc12 (centres undefined)	141.3*[fluorescence artefact?]	-3.0	-0.269	-18.6	36.3	-0.5
Cc1cccn2c(=O)c(/C=N/O)c(N3CCCCC3)nc12	5.8	-4.9	-1.69	4.5	-28.2	1.3
COC(=O)/C=C/c1cc(F)ccc1S(=O)(=O)NC(C)(C)C	.	.	0.0468	.	.	.
COc1ccc(C(=O)CN2C(=O)c3ccccc3C2=O)c(OC)c1C	13.9	1.4	-5.23*	-5.9	-2.5	-1.4
COc1ccc(CNC(=O)c2csc(Cc3ccccc3)n2)cc1	1.0	-10.1	.	4.1	13.5	-2.6
O=[n+]1c2c(n([O-])c3cc(F)c(N4CCCC4)cc31)CCCC2	79.2*[fluorescence artefact?]	2.6	-7.27*	-13.2	-6.3	-1.6
CCC(CC)c1nnc(NC(=O)C2COc3ccccc3O2)s1 (centres undefined)	6.8	-0.3	-3.92*	-3.5	12.5	-1.9
N#Cc1nc(-c2ccccc2Cl)oc1NCc1ccco1	6.6	9.2	-3.62	-4.9	-4.7	-6.1
CCOC(=O)N1CCC(Nc2c(NCCN3CCN(c4ccccc4F)CC3)c(=O)c2=O)CC1	3.5	3.7	0.387	-2.4	-9.7	1.8
Cc1ccccc1OCC(=O)N(Cc1nc(-c2ccccc2)no1)C(C)C	2.9	-1.5	-4.28*	-10.9	-5.3	-0.1
O=C(C(c1ccccc1)c1ccccc1)N1CCC(c2nc(-c3ccccc3Cl)no2)CC1	8.4	0.2	-6.22*	-7.0	-14.3	5.3
Cc1cccc(NC(=O)N(Cc2nc3ccccc3c(=O)[nH]2)C2CCCC2)c1	3.8	6.6	-1.05	-9.3	-6.2	2.2
CN(C)c1ccc(/C=C/c2cc[n+](C)cc2)cc1	49.0*[fluorescence artefact?]	1.1	-1.41	-42.9	-83.1	-4.0
Cc1nn(-c2ccccc2)c(N2CCCC2)c1/C=N/n1cnc2scc(-c3ccccc3)c2c1=O	4.5	-23.6	-5.63*	-18.5	15.7	5.0
O=C(Cc1ccc(S(=O)(=O)N2CCOCC2)s1)Nc1ccc2c(c1)CCC2	6.8	0.8	-6.14*	-7.1	-8.8	-0.7
CC(C)CC(NC(=O)C(Cc1ccc(OCc2ccccc2)cc1)NC(=O)OC(C)(C)C)C(N)=O (centres undefined)	2.8	-2.3	-4.79*	-2.9	-0.2	2.1
CC(C)N(C(=O)c1ccccc1-c1ccccc1)C(C)C	-1.0	1.0	-4.62*	-0.1	-5.5	-6.6
Cc1n[nH]c(C)c1Sc1ccccc1N=Cc1cc(Cl)cc([N+](=O)[O-])c1O	7.8	-0.7	-6.89*	2.2	-7.5	5.7
CCCCC1(C)Nc2ccccc2-c2nc3ccccc3n21 (centres undefined)	11.0	7.8	-4.9*	-18.8	-5.5	0.1
O=C1[C@H]2[C@H](C=CC[C@H]2C(=O)N2CCOCC2)CCN1Cc1ccccc1	.	.	-1.01	.	.	.
CCn1ncc(Br)c1C(=O)N(C)C12CC3CC(CC(C3)C1)C2	6.5	1.8	-5.06*	-11.5	-14.3	-7.5
O=C(CN1C(=O)COc2ccccc21)N1CCc2ccccc2C1	10.8	-2.0	0.575	-11.4	8.6	6.1
CCc1c(O)cc2n(c1=O)-c1ccc(Cl)cc1C2(C)C	-1.2	2.7	-0.137	8.6	6.8	-5.3
CCCCCc1c2c(cc(O)c1C(=O)O)OC(=O)c1c(cc(OC)cc1C(=O)CCCC)O2	.	.	-3.95*	.	.	.
CN1CCc2nc(NC(=O)c3cccc(OC(F)F)c3)sc2C1	64.7*	-2.1	-0.319	2.2	-11.0	4.2
SMILES	Rev-RRE block	FAK blocker	Cav32 inh	PLK1 inh	PLK1 PBD inh	EphB4 antag
COc1cccc(SCc2noc(C(=O)NCCC(C)C)c2C(=O)NCCC(C)C)c1	.	.	-1.11	.	.	.
C/C(=C\C(=O)c1ccc(Cl)cc1)NCc1ccc2c(c1)OCO2	-7.0	-4.8	-0.431	-3.1	-17.7	-5.4
COC(=O)c1sc2ccccc2c1-n1cccc1C(=O)C(=O)Nc1ccccc1	5.5	-1.4	-4.05	-0.7	-27.8	9.6
Cc1cccc2cc(C#N)c(NCCNC(=O)NC3CCCCC3)nc12	1.8	-6.2	-0.144	10.7	20.8	-5.2
COC(=O)C[C@H]1c2cc(C(F)(F)F)ccc2S(=O)(=O)N1C1CCCC1	.	.	0.0838	.	.	.
COCCn1c(C)cc(C(=O)COC(=O)c2c(C)nn(Cc3ccccc3)c2C)c1C	-3.1	-3.8	-5.91*	-1.3	-17.8	-8.8
CS(=O)(=O)c1sc2nc(-c3cccs3)cc(-c3ccccc3)c2c1N	36.0*	-6.0	-1.52	-6.9	-14.0	-3.0
O=C(NNC1=C(C(=O)C(F)(F)F)CCC1)c1ccccc1O	5.4	-7.1	-6.29*	6.0	4.2	3.4
COC(=O)C1=C(C)N(CCc2cc(OC)c(OC)c(OC)c2)C(=O)N[C@H]1c1ccccc1	.	.	-0.459	.	.	.
CCc1ccc(N/C(SCc2cccc(F)c2)=C(/C#N)C(=O)NCc2ccco2)cc1	4.5	-5.2	-3.56*	-11.6	2.2	8.7
Cc1ccc(NC(=O)CS(=O)CC(=O)N(c2ccc(C)cc2)C(C)C(=O)NC2CCCCC2)cc1 (centres undefined)	-0.2	2.3	-7.29*	10.5	0.4	-7.3
CC1CCN(C(=O)Cn2c(=O)n(Cc3ccc4c(c3)OCO4)c(=O)c3ccccc32)CC1	8.5	0.0	-2.38	-11.4	10.6	0.2
CN=c1scc(C)n1/N=C/c1ccc2c(c1)OCO2	3.1	0.5	-4.01*	-8.7	-2.8	4.7
O=[N+]([O-])c1ccc(N2CCCCCC2)c([N+](=O)[O-])c1	4.4	8.4	-4.75*	1.7	-6.8	-6.8
S=C(NCc1ccccc1)NCC1COc2ccccc2O1 (centres undefined)	-2.3	1.8	-4.53*	0.9	-14.6	10.1
c1ccc(Nc2cc(-c3ccccc3)nc3ncnn23)cc1	0.7	-1.2	1.52	-5.9	-4.0	-10.9
O=C(Nc1cccc(Cl)c1)N(Cc1nc2ccccc2c(=O)[nH]1)C1CCCC1	3.9	2.8	-6.03*	-6.3	14.0	-6.3
Cc1nc(-c2ccccc2)sc1C1(C)CC(c2cccc(F)c2)=NO1 (centres undefined)	.	.	0.536	.	.	.
Cc1[nH]c2ccccc2c1SCC(=O)O	9.1	-2.0	0.0522	-11.3	-9.9	-0.1
O=C(c1cc2ccccc2cc1OCC(O)CN1CCCCC1)N1CCCCC1 (centres undefined)	-3.7	-1.2	-0.319	66.0*	7.7	2.5
C#CCOC(=O)C(NC(=O)c1ccccc1)=C1CCCCC1	-0.1	-2.1	0.00466	-15.1	10.2	4.4
Cc1ccc(C(=O)NCCSc2ccc(Cl)cc2)cc1S(=O)(=O)Nc1ccccc1	22.1	2.4	-2.78	-13.1	-16.4	2.3

Bioassay records from PubChem BioAssay.
